Data: ChEMBL document CHEMBL1126041, “Leukotriene B4 receptor antagonists: the LY255283 series of hydroxyacetophenones” (J Med Chem, 1992)

Legend:
[1] = target: Leukotriene B4 receptor 1 (Homo sapiens) (UniProt Q15722); experiment: Inhibition of [3H]LTB4 binding to leukotriene B4 receptor from human peripheral neutrophils (PMN), at a concentration of 1 uM
Method in brief: (§1)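 Neutrophils isolated by Ficoll-Hypaque centrifugation, dextran 70 sedimentation and hypotonic lysis (≥90% neutrophils, ≥90% viable), 2 × 10^7 cells/mL in Hank's balanced salt solution with 0.1% ovalbumin. Compound in DMSO plus 2.65 nM [3H]LTB4 (stock), 10 min at 4 °C. Cells spun through dibutyl/dinonyl phthalate (7:2), pellet counted by scintillation. Triplicate incubations averaged. Reported as % inhibition of specific binding; nonspecific binding taken with >2000-fold excess unlabeled LTB4.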

[2] = target: Leukotriene B4 receptor 1 (Homo sapiens) (UniProt Q15722); experiment: Inhibition of binding of [3H]LTB4 to the leukotriene B4 receptor of human peripheral neutrophils (PMN) at a concentration of 10 uM.; method in brief: as §1
[3] = target: Leukotriene B4 receptor (Homo sapiens) (UniProt Q9NPC1+Q15722); experiment: Inhibition of [3H]LTB4 binding to leukotriene B4 receptor of human peripheral neutrophils (PMN) at a concentration of 0.1 uM.; assay type: protein assay; method in brief: as §1
Leukotriene B4 receptor (Homo sapiens), sequence (Q15722 whole entry, looked up): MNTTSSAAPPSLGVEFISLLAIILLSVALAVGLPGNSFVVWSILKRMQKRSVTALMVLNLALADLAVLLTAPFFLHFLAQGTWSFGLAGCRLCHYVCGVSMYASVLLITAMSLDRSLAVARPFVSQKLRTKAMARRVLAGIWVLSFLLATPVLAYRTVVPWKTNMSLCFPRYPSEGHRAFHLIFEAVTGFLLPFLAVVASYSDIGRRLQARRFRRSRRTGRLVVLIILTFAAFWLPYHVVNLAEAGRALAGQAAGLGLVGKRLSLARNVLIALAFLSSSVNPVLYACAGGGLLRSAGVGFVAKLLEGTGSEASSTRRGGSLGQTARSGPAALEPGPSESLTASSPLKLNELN
Leukotriene B4 receptor (Homo sapiens), sequence (Q9NPC1 whole entry, looked up): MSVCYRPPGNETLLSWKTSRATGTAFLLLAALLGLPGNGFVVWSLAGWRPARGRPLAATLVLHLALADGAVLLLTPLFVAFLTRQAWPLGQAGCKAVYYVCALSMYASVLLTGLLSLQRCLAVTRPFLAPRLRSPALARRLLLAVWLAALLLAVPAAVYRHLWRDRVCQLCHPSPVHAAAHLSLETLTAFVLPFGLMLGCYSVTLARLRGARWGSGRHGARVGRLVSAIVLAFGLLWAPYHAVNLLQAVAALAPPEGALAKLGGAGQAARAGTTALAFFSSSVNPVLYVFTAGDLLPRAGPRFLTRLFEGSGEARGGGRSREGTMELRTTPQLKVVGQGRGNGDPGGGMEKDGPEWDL

Leukotriene B4 receptor 1 (Homo sapiens), sequence (Q15722 whole entry): as the sequence (Q15722 whole entry, looked up) above

inhibition [1]: 30%
inhibition [2]: 79%
inhibition [3]: 5%
Compound: CCc1cc(C(C)=O)c(O)cc1OCCCCC(C)(C)C#N
